{"source": "ChEMBL document CHEMBL3351861", "about": "“New synthetic sulfone derivatives inhibit growth, adhesion and the leucine arylamidase APE2 gene expression of Candida albicans in vitro” (2015)", "key": {"[1]": {"tested_on": "Candida albicans", "experiment": "Reduction in APE2 gene expression in compound pre-treated Candida albicans CAI4 expressing delta-efg1 gene grown under YEPD medium at 16 ug/ml pre-treated for 2 hrs measured after 18 hrs by RT-PCR method", "assay_type": "functional", "procedure,_shortened": "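YEPD-grown yeast (18 h, 30°C) washed and held at 10^4 cfu/ml in YEPD with 16 µg/ml sulfone for 2 h. Cells were then washed and regrown 18 h at 30°C in YEPD. Total RNA was reverse-transcribed and SYBR Green qPCR run (250 nM primers, 60 ng cDNA, 45 cycles). APE2 was normalized to ACT1 by 2^-ΔΔCt with strain 90028 as calibrator. Done in triplicate on three occasions.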"}, "[2]": {"tested_on": "Candida albicans", "experiment": "Increase in APE2 gene expression in compound pre-treated Candida albicans CAI4 expressing delta-cph1/delta-efg1 gene grown on human Caco2 cells monolayer at 16 ug/ml pre-treated for 2 hrs measured after 18 hrs by RT-PCR method", "assay_type": "functional, Caco-2", "procedure,_shortened": "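Blastoconidia are pre-incubated 2 h with 16 µg/ml sulfone in RPMI. They are then washed, resuspended in RPMI and placed on Caco-2 monolayers at 37°C, with RNA taken at 6 or 18 h. Real-time RT-PCR uses SYBR Green with 250 nM primers and 60 ng cDNA: 95°C 15 min, then 45 cycles of 94°C 15 s and 60°C 1 min, plus a melt curve. APE2 is normalized to ACT1 by 2^-ΔΔCt with 90028 as calibrator; three experiments.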"}}}
{"smiles": "NNc1ccc(S(=O)(=O)C(Cl)(Br)Br)cc1[N+](=O)[O-]", "values": [{"measurement": "ΔCt", "setting": "[1]", "result": 3.69}, {"measurement": "fold change (FC)", "setting": "[2]", "result": 1.38}]}
